Test results from publication PMC2842983 (Journal of medicinal chemistry, 2010).
“Also recorded” adds a separate entry of the source. Each block holds one compound with its values, some of them ahead of it.

What was measured:
EGFR [1] = target: T1, EGFR (Homo sapiens, UniProt P00533); settings: cited from earlier work
FGFR1 kinase [2] = target: T2, FGFR1 kinase (Homo sapiens, UniProt P11362); settings: cited from earlier work; for IC50: read-out: IC50 for FGFR1 kinase activity
PDGFR = settings: cited from earlier work
insulin receptor (InsR) = settings: cited from earlier work
[3] = test system: Src, InsR, EGFR, PDGFR, and several other kinases; settings: cited from earlier work
FGFR1 kinase [4] = target: T2, FGFR1 kinase; test: ALPHAScreen assay, inhibition of FGFR1 kinase; assay type: biochemical; settings: na = not active in the assay
EGFR [5] = target: T1, EGFR; test: ALPHAScreen kinase assay, EGFR; assay type: biochemical
Outline: (§1)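 Recombinant kinase was sourced commercially. In the AlphaScreen format, kinase, biotinylated peptide, ATP and test compound were combined across 10 wells, typically spanning 0.01 µM to 250 µM compound. Phosphorylation ran for 30 minutes and was stopped with EDTA. Phosphopeptide was detected with anti-phosphotyrosine acceptor beads and streptavidin donor beads, and IC50 was derived from the concentration series.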

InsR = InsR (Homo sapiens, UniProt P06213); test: ALPHAScreen kinase assay, InsR; assay type: biochemical; settings: kinase from Millipore, na = not active
Sequence of InsR (P06213 28-1382, species assumed): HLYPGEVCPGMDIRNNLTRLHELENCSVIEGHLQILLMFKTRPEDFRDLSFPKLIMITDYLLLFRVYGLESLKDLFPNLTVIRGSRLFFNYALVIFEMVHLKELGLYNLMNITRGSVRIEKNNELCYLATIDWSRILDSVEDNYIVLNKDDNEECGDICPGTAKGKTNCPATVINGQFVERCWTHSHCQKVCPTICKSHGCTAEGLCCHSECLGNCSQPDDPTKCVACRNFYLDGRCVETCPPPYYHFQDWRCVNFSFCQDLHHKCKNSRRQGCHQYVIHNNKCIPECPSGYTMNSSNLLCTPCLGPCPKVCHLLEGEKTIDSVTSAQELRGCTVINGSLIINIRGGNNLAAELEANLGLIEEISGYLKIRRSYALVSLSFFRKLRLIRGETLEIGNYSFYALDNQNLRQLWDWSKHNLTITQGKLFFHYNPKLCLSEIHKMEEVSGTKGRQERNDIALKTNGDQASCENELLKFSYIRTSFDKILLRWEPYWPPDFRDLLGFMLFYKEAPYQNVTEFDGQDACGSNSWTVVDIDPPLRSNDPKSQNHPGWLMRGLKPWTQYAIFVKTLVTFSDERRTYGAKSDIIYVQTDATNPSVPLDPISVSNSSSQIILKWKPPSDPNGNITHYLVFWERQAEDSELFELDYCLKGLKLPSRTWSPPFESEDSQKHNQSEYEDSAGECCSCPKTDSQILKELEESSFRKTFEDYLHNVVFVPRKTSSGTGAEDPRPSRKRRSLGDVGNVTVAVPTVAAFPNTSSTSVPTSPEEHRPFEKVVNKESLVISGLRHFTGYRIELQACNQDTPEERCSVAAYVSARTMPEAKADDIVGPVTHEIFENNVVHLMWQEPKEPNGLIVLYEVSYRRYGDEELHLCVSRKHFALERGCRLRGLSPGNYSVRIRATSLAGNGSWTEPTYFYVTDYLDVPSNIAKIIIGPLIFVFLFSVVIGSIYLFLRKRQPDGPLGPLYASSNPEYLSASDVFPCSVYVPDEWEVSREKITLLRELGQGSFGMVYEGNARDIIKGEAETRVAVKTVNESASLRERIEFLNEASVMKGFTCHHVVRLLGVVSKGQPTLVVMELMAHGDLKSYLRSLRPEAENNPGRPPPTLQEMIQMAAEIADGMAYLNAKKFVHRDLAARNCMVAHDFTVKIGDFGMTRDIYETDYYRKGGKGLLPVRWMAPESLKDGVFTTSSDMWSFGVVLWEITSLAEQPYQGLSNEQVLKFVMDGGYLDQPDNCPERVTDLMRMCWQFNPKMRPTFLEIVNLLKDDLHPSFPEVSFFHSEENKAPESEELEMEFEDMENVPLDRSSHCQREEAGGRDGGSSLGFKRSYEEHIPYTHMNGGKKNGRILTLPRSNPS
Outline: as §1

T1 sequence (P00533 25-1210, species assumed): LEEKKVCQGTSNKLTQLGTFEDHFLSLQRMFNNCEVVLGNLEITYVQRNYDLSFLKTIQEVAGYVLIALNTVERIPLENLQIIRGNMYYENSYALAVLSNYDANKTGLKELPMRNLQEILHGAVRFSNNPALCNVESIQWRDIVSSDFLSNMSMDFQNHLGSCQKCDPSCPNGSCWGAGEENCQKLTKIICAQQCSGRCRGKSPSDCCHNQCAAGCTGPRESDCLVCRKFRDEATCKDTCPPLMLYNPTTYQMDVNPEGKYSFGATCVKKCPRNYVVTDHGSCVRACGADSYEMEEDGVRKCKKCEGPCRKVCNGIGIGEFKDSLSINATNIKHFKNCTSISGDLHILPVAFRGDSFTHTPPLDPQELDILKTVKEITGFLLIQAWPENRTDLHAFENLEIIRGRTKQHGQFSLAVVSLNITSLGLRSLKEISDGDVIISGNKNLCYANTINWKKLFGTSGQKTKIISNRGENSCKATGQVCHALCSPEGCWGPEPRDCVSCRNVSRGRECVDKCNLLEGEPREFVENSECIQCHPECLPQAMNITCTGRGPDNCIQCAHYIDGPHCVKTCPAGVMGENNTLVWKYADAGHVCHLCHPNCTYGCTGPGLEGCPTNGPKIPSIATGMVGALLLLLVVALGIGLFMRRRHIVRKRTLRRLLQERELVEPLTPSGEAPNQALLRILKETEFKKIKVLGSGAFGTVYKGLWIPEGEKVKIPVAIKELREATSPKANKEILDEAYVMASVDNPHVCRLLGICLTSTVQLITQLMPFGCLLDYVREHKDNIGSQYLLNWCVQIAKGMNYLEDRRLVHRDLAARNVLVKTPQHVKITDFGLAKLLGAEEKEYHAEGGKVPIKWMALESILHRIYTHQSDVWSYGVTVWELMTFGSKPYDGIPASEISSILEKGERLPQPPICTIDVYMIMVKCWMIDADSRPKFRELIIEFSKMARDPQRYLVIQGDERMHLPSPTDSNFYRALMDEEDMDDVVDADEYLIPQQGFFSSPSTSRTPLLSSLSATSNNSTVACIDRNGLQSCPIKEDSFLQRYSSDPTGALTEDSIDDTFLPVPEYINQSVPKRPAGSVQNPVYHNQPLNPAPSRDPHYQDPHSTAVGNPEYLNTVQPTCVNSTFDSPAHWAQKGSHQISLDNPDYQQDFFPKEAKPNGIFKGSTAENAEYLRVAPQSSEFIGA
T2 sequence (P11362 478-767 limits assumed): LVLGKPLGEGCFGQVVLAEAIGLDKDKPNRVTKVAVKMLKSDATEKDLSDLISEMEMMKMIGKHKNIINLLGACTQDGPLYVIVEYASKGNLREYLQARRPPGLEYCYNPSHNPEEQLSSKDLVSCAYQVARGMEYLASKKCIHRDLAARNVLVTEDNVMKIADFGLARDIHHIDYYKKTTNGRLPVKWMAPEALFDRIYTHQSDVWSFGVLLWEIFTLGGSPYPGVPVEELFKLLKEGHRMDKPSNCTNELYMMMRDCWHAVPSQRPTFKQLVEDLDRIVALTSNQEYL

Compound: O=CN1CCN(c2ccc(/C=C3\C(=O)Nc4ccccc43)cc2)CC1 [compound 1, SU4984]
inhibition of EGFR kinase activity (EGFR [1]): does not inhibit
IC50 (FGFR1 kinase [2]): 10 to 20 µM
inhibition of PDGFR kinase activity (PDGFR): inhibits
inhibition of InsR kinase activity (insulin receptor (InsR)): inhibits

Compound: Cc1c[nH]c(/C=C2\C(=O)Nc3ccccc32)c1CCC(=O)O [compound 2, SU5402]
inhibition of EGFR kinase activity (EGFR [1]): does not inhibit
IC50 (FGFR1 kinase [2]): 10 to 20 µM
inhibition of PDGFR kinase activity (PDGFR): weak inhibitor
inhibition of InsR kinase activity (insulin receptor (InsR)): does not inhibit

Compound: CCN(CC)CCCCNc1ncc2cc(-c3cc(OC)cc(OC)c3)c(NC(=O)NC(C)(C)C)nc2n1 [compound 3, PD173074]
IC50 for other kinases relative to FGFR1 [3]: ≥ 1000 fold
potency of FGFR1 inhibition (FGFR1 kinase [2]): nanomolar potency

Compound: CCOc1cc(/C=C2\NC(=S)NC2=O)ccc1OCCCOc1cc(C)cc(C)c1 [compound 29]
IC50 for inhibition of FGFR1 kinase (FGFR1 kinase [4]): weak activity

Compound: COc1ccc(-c2nc(=O)c3c4c(sc3[nH]2)CC(C)CC4)cc1OC (centres unmarked) [compound 35]
IC50 for inhibition of FGFR1 kinase (FGFR1 kinase [4]): do not inhibit

More lines, main results first:

IC50 for inhibition of FGFR1 kinase (FGFR1 kinase [4]): weak activity
Compound: COCc1cc(/C=C2\NC(=S)NC2=O)ccc1OCCCOc1cc(C)cc(C)c1 [compound 30]

IC50 for inhibition of FGFR1 kinase (FGFR1 kinase [4]): do not inhibit
Compound: COc1cccc(-c2nc(=O)c3c4c(sc3[nH]2)CC(C)CC4)c1 (centres unmarked) [compound 36]

IC50 for inhibition of FGFR1 kinase (FGFR1 kinase [4]): eliminated activity
Compound: COc1cc(-c2nc(=O)c3c([nH]2)sc2cc(C(F)(F)F)ccc23)ccc1OCC(=O)O [compound 39]

IC50 (EGFR [5]): 2000 nM
Compound: COc1cc(-c2nc(=O)c3c([nH]2)sc2ccc(C)cc23)ccc1OCC(=O)O [compound 40]
IC50 InsR (InsR): does not inhibit; also recorded: no inhibition
